Test results: ChEMBL document CHEMBL1134208, “Controlled drug release: new water-soluble prodrugs of an HIV protease inhibitor” (Bioorg Med Chem Lett, 2001)
In brackets after ≈: the same amount, converted by molar mass.

Legend:
Assay type in all cases: ADME
[1] = Time required for 50% release of KNI-727 at 37 degree celsius
Summary of the method: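 Prodrug added from a 0.5 mM DMSO stock to PBS (pH 7.4) and incubated at 37 °C. Aliquots taken at successive time points were injected directly onto HPLC with detection at 230 nm. Loss of prodrug and appearance of released parent were followed over time to give the half-life of release.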

[2] = Water solubility of prodrug was determined relative to KNI-727; conditions: buffer
Summary of the method: (§1)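 Prodrug solution was passed through a membrane filter, and the dissolved prodrug concentration was then quantified by HPLC. Solubility was set against that of the parent drug measured the same way.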

[3] = Water solubility of prodrug was determined; conditions: buffer; summary of the method: as §1

SMILES	T1/2 [1] [h]	Relative solubility [2]	Solubility [3] [mg/mL]	Solubility [2] [mg/mL]
Cc1cccc(C)c1OCC(=O)N[C@@H](Cc1ccccc1)[C@H](OC(=O)CCC(=O)NCCC(=O)O)C(=O)N1CSC(C)(C)[C@H]1C(=O)NC(C)(C)C	16.8			
Cc1cccc(C)c1OCC(=O)N[C@@H](Cc1ccccc1)[C@H](OC(=O)CCCC(=O)NCCN)C(=O)N1CSC(C)(C)[C@H]1C(=O)NC(C)(C)C.Cl	28		56.9	5130
Cc1cccc(C)c1OCC(=O)N[C@@H](Cc1ccccc1)[C@H](OC(=O)CC(C)(C)C(=O)NCCN)C(=O)N1CSC(C)(C)[C@H]1C(=O)NC(C)(C)C.Cl	< 0.017		136.7	12300
Cc1cccc(C)c1OCC(=O)N[C@@H](Cc1ccccc1)[C@H](OC(=O)CCC(=O)NCc1ccccc1)C(=O)N1CSC(C)(C)[C@H]1C(=O)NC(C)(C)C.Cl	8.8		< 0.0111	
Cc1cccc(C)c1OCC(=O)N[C@@H](Cc1ccccc1)[C@H](OC(=O)CCC(=O)NCCN(C)C)C(=O)N1CSC(C)(C)[C@H]1C(=O)NC(C)(C)C.Cl	0.183		171.5	

Other lines, results leading:

T1/2 [1] [h]	Relative solubility [2]	Solubility [3] [mg/mL]	Solubility [2] [mg/mL]	SMILES
18.7	6.6	0.0735 (≈ 103 µM)		Cc1cccc(C)c1OCC(=O)N[C@@H](Cc1ccccc1)[C@H](OC(=O)CCC(=O)NCC(=O)O)C(=O)N1CSC(C)(C)[C@H]1C(=O)NC(C)(C)C
0.333	18.9	0.21 (≈ 295 µM)		Cc1cccc(C)c1OCC(=O)N[C@@H](Cc1ccccc1)[C@H](OC(=O)CCC(=O)NCC(N)=O)C(=O)N1CSC(C)(C)[C@H]1C(=O)NC(C)(C)C
16	8.1	0.0895 (≈ 137 µM)		Cc1cccc(C)c1OCC(=O)N[C@@H](Cc1ccccc1)[C@H](OC(=O)CCC(N)=O)C(=O)N1CSC(C)(C)[C@H]1C(=O)NC(C)(C)C
0.35		115.4	10400	Cc1cccc(C)c1OCC(=O)N[C@@H](Cc1ccccc1)[C@H](OC(=O)CCC(=O)NCCN)C(=O)N1CSC(C)(C)[C@H]1C(=O)NC(C)(C)C.Cl
